From ChEMBL document CHEMBL1795280, “Design, synthesis and activity of a potent, selective series of N-aryl pyridinone inhibitors of p38 kinase” (Bioorg Med Chem Lett, 2011)

Experiments:
[1] = Metabolic stability in rat liver microsomes assessed as compound remaining at 2 uM after 45 mins by LC/MS analysis; assay type: ADME, Microsome; conditions: read-out: Stability
[2] = Bioavailability in iv and po dosed Sprague-Dawley rat; assay type: ADME, organism-based; conditions: in vivo
[3] = Metabolic stability in human liver microsomes assessed as compound remaining at 2 uM after 45 mins by LC/MS analysis; assay type: ADME, Microsome; conditions: read-out: Stability
[4] = Half life in iv and po dosed Sprague-Dawley rat; assay type: ADME, organism-based; conditions: in vivo
[5] = target: Mitogen-activated protein kinase 14 (Homo sapiens, UniProt Q16539); test: Inhibition of p38alpha assessed as phosphorylation of […] after 60 mins by fluorescence assay
Outline: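 Cascade assay in which activated p38α (6 pM final) activates unactivated MK2 (1 nM), which phosphorylates FITC-labelled Hsp27 peptide (1 nM) with […]. Inhibitor 0.2–10,000 nM. Room temperature, 60 min, EDTA quench. Phospho-peptide quantified by Caliper LabChip; IC50.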

Rattus norvegicus [6] = test: Antiinflammatory activity in Lewis rat assessed as inhibition of LPS-induced TNFalpha production at 5 mg/kg, po administered 6 hrs before LPS challenge by ELISA; assay type: functional
Outline: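 Adult male Lewis rats (225–250 g), fasted 18 h with free access to water. Compound or vehicle given by oral gavage (1 mL). LPS (E. coli 0111:B4) given 1 mg/kg i.v. in saline 2, 4 or 6 h later. Serum taken by cardiac puncture 90 min after LPS. TNFα quantified against a recombinant rat TNF standard curve with a four-parameter fit. Two vehicle groups per experiment, three experiments.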

[7] = Solubility of the compound; assay type: physicochemical
[8] = Clearance in iv and po dosed Sprague-Dawley rat; assay type: ADME, organism-based; conditions: in vivo
PBMC = test: Antiinflammatory activity in human PBMC assessed as inhibition of LPS-induced TNFalpha production treated 1 hr before LPS challenge measured after 18 hrs; assay type: functional, cell-based
Outline: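 PBMCs isolated by Ficoll from heparinized blood of two healthy donors, in DMEM with 5% endotoxin-free FBS, 2.5 × 10⁵ cells/well. Pretreated 1 h with compound (0.0001–25 µM range), then stimulated 18 h with 22 ng/ml LPS. Final DMSO 0.25%. Secreted TNFα measured by MSD; IC50 reported.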

Rattus norvegicus [9] = test: Antiinflammatory activity in Lewis rat assessed as inhibition of LPS-induced TNFalpha production at 15 mg/kg, po administered 4 hrs before LPS challenge by ELISA

Mitogen-activated protein kinase 14, sequence (Q16539 whole entry): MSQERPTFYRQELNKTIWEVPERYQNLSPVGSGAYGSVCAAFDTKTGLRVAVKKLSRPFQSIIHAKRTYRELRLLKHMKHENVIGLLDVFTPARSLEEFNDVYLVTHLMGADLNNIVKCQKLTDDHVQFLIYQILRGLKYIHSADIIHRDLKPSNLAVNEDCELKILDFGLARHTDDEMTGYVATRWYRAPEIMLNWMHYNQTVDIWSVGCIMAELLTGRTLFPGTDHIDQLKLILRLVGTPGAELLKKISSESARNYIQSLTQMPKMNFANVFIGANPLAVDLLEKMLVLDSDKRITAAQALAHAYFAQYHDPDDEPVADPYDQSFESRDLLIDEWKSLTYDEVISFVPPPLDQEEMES

remaining at 0.75 h, 2 µM [1] [%] | bioavailability [2] [%] | remaining at 0.75 h, 2 µM [3] [%] | half-life [4] [min] | IC50 [5] [nM] | solubility [7] [µg/mL] | clearance [8] [mL/min/kg] | SMILES | inhibition in vivo at 5 mg/kg (Rattus norvegicus [6]) [%] | IC50 (PBMC) [nM] | inhibition in vivo at 15 mg/kg (Rattus norvegicus [9]) [%]
87 | 21 | 74 | 108 | 4 | < 10 | 12.8 | Cc1cc(OCc2ccc(F)cc2F)c(Cl)c(=O)n1-c1c(F)cccc1F | 83 | 17 | 
0 |  | 0 |  | 6 |  |  | CN(C)Cc1cc(OCc2ccc(F)cc2F)c(Br)c(=O)n1-c1c(F)cccc1F |  | 50 | 69
